Experimental findings from ChEMBL document CHEMBL3352286, “Submonomer synthesis of azapeptide ligands of the Insulin Receptor Tyrosine Kinase domain” (Bioorg Med Chem Lett, 2014) are described below.

In data set [1] the target is Insulin receptor (Homo sapiens) (UniProt P06213). Briefly: Inhibition of human active insulin receptor tyrosine kinase domain (amino acids 1005 to 1310) assessed as reduction in autophosphorylation at 400 uM using 1000 uM ATP and insulin by BCIP/NBT staining based colorimetry and immunoblotting. A general note: A western blot detects proteins with antibodies after separation by electrophoresis.
Sequence of Insulin receptor (Homo sapiens) (P06213 28-758 limits assumed): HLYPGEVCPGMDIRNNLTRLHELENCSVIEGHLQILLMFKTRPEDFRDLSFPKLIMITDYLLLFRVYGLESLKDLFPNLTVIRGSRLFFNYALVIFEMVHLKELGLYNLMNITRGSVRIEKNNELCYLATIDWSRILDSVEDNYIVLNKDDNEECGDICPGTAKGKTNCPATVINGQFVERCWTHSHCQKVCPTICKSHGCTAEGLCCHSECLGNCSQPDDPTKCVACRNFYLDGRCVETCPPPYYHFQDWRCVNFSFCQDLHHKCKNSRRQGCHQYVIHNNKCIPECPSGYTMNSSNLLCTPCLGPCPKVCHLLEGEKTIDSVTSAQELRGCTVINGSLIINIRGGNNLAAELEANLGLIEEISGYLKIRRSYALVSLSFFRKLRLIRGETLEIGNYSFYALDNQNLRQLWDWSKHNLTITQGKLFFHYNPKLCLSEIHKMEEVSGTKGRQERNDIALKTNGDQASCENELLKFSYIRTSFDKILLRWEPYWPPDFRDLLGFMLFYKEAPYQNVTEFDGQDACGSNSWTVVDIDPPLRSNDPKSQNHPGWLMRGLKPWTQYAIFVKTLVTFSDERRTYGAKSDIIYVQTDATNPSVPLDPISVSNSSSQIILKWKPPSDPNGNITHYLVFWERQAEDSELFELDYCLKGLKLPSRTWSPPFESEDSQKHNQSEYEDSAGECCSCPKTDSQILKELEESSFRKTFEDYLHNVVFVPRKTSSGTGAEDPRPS
Sequence of Insulin receptor (Homo sapiens) (P06213 763-1382 limits assumed): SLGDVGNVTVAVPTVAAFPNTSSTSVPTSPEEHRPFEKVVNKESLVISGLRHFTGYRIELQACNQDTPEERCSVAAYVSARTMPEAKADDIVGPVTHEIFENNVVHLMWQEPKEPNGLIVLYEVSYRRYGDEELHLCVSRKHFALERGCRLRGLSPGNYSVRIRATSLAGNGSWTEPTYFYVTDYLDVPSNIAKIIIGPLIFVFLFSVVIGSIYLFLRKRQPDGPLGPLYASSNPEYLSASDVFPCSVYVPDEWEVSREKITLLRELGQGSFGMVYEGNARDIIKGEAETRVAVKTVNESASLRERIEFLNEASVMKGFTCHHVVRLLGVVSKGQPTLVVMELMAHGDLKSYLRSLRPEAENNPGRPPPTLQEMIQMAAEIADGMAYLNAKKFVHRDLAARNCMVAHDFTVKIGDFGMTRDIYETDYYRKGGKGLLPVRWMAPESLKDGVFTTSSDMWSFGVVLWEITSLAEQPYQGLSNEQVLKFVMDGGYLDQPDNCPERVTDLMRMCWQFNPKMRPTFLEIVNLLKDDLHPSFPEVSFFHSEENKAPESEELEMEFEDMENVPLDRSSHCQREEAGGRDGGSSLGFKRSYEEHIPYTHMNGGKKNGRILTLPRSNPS

The nature of data set [2]: Retention time of the compound using 2 to 90% MeCN in H2O with 0.1% FA over 15 mins by RP-LC method. The format is physicochemical. To be noted: 0.25 h.
Data set [3] is described as follows: Retention time of the compound using 2 to 90% MeOH in H2O with 0.1% FA over 15 mins by RP-LC method. Format: physicochemical. To be noted: 0.25 h. In short, it runs like this:
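Reversed-phase LC with UV detection at 214 nm; gradient of 2–90% MeOH in H2O containing 0.1% formic acid over 15 min; retention time in minutes.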

The target of data set [4] is Insulin receptor (Homo sapiens) (UniProt P06213). The experiment in a line: Inhibition of human active insulin receptor tyrosine kinase domain (amino acids 1005 to 1310) assessed as residual autophosphorylation level at 400 uM using 1000 uM ATP and insulin by BCIP/NBT staining based colorimetry and immunoblotting. In a few lines:
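Recombinant IRTK domain (residues 1005–1310), 200 ng/mL, incubated with 1000 µM ATP and peptide ligand in reaction buffer for 20 min at 37 °C, then quenched. Samples were resolved by denaturing 10% Bis-Tris PAGE and transferred to PVDF, which was blocked overnight in 2% BSA/TBST. Blots were probed with anti-phospho-IR/IGF1R (Tyr1158/1162/1163) and an AP-conjugated goat anti-rabbit IgG, and developed colorimetrically with BCIP/NBT.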

The target of data set [5] is Insulin receptor (Rattus norvegicus) (UniProt P15127). Briefly: Inhibition of rat liver IRTK assessed as reduction in enzyme phosphorylation at 4 mM.
Sequence of Insulin receptor (Rattus norvegicus) (P15127 27-759 limits assumed): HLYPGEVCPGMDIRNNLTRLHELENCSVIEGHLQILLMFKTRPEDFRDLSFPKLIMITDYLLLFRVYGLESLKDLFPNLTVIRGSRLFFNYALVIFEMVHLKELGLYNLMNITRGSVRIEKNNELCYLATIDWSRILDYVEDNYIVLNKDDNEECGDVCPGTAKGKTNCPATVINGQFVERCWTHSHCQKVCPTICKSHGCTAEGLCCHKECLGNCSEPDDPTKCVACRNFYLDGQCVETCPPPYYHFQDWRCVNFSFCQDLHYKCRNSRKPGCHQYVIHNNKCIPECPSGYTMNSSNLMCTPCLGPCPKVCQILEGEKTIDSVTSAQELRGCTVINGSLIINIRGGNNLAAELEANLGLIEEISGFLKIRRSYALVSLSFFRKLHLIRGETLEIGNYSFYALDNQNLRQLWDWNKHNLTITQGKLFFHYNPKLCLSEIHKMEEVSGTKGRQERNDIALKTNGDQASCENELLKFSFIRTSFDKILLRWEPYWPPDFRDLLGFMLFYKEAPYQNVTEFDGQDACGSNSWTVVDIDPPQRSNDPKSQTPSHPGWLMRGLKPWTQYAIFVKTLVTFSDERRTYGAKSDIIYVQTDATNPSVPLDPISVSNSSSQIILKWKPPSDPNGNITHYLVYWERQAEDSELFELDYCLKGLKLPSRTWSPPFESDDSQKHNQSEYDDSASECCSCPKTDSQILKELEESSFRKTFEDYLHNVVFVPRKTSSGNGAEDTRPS
Sequence of Insulin receptor (Rattus norvegicus) (P15127 764-1383 limits assumed): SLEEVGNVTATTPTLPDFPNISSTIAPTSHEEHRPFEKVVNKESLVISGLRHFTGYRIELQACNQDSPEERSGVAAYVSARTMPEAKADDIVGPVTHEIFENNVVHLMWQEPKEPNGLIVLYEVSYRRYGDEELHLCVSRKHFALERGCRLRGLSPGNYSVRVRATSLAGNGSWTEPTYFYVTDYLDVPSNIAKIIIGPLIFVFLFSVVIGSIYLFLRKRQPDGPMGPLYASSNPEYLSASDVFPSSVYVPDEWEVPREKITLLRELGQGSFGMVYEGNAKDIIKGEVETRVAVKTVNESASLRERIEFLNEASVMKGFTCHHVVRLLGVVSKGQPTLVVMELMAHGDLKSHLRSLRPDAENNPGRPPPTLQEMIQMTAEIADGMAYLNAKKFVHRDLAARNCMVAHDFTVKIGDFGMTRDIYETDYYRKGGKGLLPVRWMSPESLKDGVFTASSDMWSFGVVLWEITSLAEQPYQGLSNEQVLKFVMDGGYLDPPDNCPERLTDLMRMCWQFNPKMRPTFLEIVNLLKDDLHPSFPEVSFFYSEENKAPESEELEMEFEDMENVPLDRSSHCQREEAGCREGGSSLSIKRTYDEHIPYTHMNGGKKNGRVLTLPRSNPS
The target in data set [6] is Insulin receptor (Homo sapiens) (UniProt P06213). Briefly: Stimulation of human active insulin receptor tyrosine kinase domain (amino acids 1005 to 1310) assessed as increase in autophosphorylation at 400 uM using 1000 uM ATP and insulin by BCIP/NBT staining based colorimetry and immunoblotting.
The target is the same in data set [7]. Briefly: Inhibition of IRTK (unknown origin) assessed as reduction in enzyme phosphorylation at 4 mM.

Starred links: 1 amine or outer side, 2 acyl side, 3 side chain; linkers in the order of their positions; H or OH if unused. Non-standard residues stand in square brackets, D forms with d. Residues, ends and D or L forms follow the SMILES beside them. azaTyr = O=C(N(Cc1ccc(O)cc1)N[*:1])[*:2]; X1 = O=C(N(Cc1ccc(O)c(O)c1)N[*:1])[*:2]; azaPhe = O=C(N(Cc1ccccc1)N[*:1])[*:2]; X3 = CC[C@H](C)N(N[*:1])C(=O)[*:2]; X2 = O=C(O)CCN(N[*:1])C(=O)[*:2]; AzaAla = CN(N[*:1])C(=O)[*:2]; azaGly = NNC(=O)O A value given as a limit tells only on which side of the number the result lay.

For `CC(C)(C)c1cc(C=C(C#N)C#N)cc(Br)c1O`, the inhibition (in general, the relative decrease from the control value, in per cent) in data set [1] stood at 80%.

As to `CC(=O)N[C@@H](CC(=O)O)C(=O)NN(C)C(=O)N[C@@H](Cc1ccc(O)cc1)C(=O)N[C@@H](CCC(=O)O)C(=O)N[C@H](C(N)=O)[C@@H](C)O` (Ac-D[AzaAla]YET-NH2), the Retention_time in data set [2] is 5.26 min; in data set [3], 7.42 min. In addition, the Activity in data set [4] amounted to 74%.

For the compound Ac-DIYET-NH2, the inhibition is 80% in data set [5] and less than 10% in data set [1]. In addition, the Activity in data set [4] came to 82%.

`CC[C@H](C)[C@H](NC(=O)[C@H](CC(=O)O)NC(C)=O)C(=O)N[C@@H](Cc1ccc(O)cc1)C(=O)NN(CCC(=O)O)C(=O)N[C@H](C(N)=O)[C@@H](C)O` (Ac-DIY[X2]T-NH2): the results for the Retention_time in data set [2] and in data set [3] were 6.41 min and 9.61 min, respectively. For the same compound, the Activity is 110% in data set [4] and 10% in data set [6].

With `CC(=O)N[C@@H](CC(=O)O)C(=O)NNC(=O)N[C@@H](Cc1ccc(O)cc1)C(=O)N[C@@H](CCC(=O)O)C(=O)N[C@H](C(N)=O)[C@@H](C)O` (Ac-D[azaGly]YET-NH2), the Retention_time came to 5.04 min in data set [2] and 6.99 min in data set [3]. Besides, the Activity in data set [4] was determined as 61%.

As for `CC[C@H](C)[C@H](NC(=O)[C@H](CC(=O)O)NC(C)=O)C(=O)NN(Cc1ccccc1)C(=O)N[C@@H](CCC(=O)O)C(=O)N[C@H](C(N)=O)[C@@H](C)O` (Ac-DI[azaPhe]ET-NH2), the values for the Retention_time in data set [2] and in data set [3] were 7.76 min and 11.76 min, respectively. The Activity in data set [4] is 67%.

Regarding `CC[C@H](C)N(NC(=O)[C@H](CC(=O)O)NC(C)=O)C(=O)N[C@@H](Cc1ccc(O)cc1)C(=O)N[C@@H](CCC(=O)O)C(=O)N[C@H](C(N)=O)[C@@H](C)O` (Ac-D[X3]YET-NH2), the Retention_time is 5.13 min in data set [2] and 6.97 min in data set [3]. Moreover, the Activity in data set [4] was 73%.

As for Ac-DIFET-NH2, the inhibition in data set [7] was 20%. In addition, the Activity in data set [4] is 84%.

As to `CC[C@H](C)[C@H](NC(=O)[C@H](CC(=O)O)NC(C)=O)C(=O)NN(Cc1ccc(O)cc1)C(=O)N[C@@H](CCC(=O)O)C(=O)N[C@H](C(N)=O)[C@@H](C)O` (Ac-DI[azaTyr]ET-NH2), the Retention_time is on record as 6.68 min in data set [2] and 9.95 min in data set [3]. Further, the Activity in data set [4] was 40%. In data set [1], the inhibition was 50%.

With `CC[C@H](C)[C@H](NC(=O)[C@H](CC(=O)O)NC(C)=O)C(=O)NN(Cc1ccc(O)c(O)c1)C(=O)N[C@@H](CCC(=O)O)C(=O)N[C@H](C(N)=O)[C@@H](C)O` (Ac-DI[X1]ET-NH2), the Retention_time is 6.33 min in data set [2] and 8.9 min in data set [3]. In addition, the Activity in data set [4] turned out to be 128%; in data set [6], 30%.
